Test results published in ChEMBL document CHEMBL1141712, “Kinase array design, back to front: biaryl amides” (Bioorg Med Chem Lett, 2008).

Columns and labels:
[1] = biological target: T1, Mitogen-activated protein kinase 14 (Homo sapiens, UniProt Q16539); assay: Displacement of fluorescent ATP competitive ligand from p38alpha
Blood = assay: Inhibition of LPS-stimulated TNFalpha release in human whole blood; format: functional, tissue-based
[2] = biological target: Serine/threonine-protein kinase PLK1 (Homo sapiens, UniProt P53350); assay: Inhibition of PLK1
[3] = biological target: Cyclin-dependent kinase 2 (Homo sapiens, UniProt P24941); assay: Inhibition of CDK2
[4] = biological target: T2, Serine/threonine-protein kinase Sgk1 (Homo sapiens, UniProt O00141); assay: Inhibition of SGK1
T2 sequence (O00141 whole entry): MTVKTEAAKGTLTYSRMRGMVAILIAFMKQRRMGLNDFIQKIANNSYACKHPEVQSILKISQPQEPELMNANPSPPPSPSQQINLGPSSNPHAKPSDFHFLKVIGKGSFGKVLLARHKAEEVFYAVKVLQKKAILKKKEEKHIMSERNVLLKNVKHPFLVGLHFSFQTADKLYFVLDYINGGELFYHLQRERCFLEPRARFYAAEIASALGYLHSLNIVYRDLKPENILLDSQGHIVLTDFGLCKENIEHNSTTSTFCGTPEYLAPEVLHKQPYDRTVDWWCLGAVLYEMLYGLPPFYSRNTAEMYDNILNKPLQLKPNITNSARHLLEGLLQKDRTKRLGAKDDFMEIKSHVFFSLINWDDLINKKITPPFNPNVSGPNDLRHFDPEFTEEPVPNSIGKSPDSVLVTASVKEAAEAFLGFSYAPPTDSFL

[5] = biological target: Receptor tyrosine-protein kinase erbB-4 (Homo sapiens, UniProt Q15303); assay: Inhibition of ErbB4
PBMC = assay: Inhibition of LPS-stimulated TNFalpha release in human PBMCs; format: functional, cell-based
[6] = biological target: Mitogen-activated protein kinase 10 (Homo sapiens, UniProt P53779); assay: Inhibition of JNK3
Sequence of Mitogen-activated protein kinase 10 (P53779 whole entry): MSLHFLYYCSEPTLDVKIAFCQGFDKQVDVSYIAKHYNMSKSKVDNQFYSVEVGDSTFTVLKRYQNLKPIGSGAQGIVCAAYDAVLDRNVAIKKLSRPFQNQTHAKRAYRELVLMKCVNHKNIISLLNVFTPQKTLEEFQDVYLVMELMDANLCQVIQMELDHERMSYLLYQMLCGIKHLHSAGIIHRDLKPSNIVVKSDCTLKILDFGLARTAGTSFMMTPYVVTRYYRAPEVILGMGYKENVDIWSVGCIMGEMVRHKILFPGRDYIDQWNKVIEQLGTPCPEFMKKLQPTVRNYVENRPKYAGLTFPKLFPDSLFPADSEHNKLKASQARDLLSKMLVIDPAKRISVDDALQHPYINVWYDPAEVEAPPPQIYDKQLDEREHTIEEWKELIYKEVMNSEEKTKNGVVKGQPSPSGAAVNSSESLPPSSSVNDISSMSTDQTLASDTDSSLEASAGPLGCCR

[7] = biological target: Macrophage colony-stimulating factor 1 receptor (Homo sapiens, UniProt P07333); assay: Inhibition of cFMS
Sequence of Macrophage colony-stimulating factor 1 receptor (P07333 whole entry): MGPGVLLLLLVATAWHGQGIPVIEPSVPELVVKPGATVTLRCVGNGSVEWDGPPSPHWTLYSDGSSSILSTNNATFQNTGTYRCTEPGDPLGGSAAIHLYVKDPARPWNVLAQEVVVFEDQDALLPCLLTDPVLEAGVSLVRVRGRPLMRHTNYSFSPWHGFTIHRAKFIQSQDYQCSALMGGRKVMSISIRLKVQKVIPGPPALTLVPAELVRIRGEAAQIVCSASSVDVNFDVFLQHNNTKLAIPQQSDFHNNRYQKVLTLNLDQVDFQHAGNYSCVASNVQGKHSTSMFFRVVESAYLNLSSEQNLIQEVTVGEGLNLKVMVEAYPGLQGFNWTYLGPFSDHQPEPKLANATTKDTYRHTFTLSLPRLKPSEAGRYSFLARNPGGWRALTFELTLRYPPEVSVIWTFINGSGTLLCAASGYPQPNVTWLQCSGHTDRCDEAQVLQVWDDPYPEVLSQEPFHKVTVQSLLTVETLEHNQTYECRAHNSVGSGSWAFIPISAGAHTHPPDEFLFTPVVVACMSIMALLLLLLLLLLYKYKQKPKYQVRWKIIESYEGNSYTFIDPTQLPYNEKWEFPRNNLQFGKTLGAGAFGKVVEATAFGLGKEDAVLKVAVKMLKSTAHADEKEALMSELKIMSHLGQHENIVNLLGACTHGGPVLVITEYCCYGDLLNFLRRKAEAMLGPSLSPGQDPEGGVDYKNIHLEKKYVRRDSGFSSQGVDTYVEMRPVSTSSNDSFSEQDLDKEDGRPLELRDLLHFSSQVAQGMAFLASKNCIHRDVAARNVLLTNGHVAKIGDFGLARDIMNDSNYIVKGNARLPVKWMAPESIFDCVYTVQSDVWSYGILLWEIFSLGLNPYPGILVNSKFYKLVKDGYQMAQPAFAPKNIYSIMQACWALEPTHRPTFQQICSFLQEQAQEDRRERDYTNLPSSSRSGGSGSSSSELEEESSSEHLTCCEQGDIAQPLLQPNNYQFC

[8] = biological target: Vascular endothelial growth factor receptor 2 (Homo sapiens, UniProt P35968); assay: Inhibition of VEGFR2
Sequence of Vascular endothelial growth factor receptor 2 (P35968 whole entry): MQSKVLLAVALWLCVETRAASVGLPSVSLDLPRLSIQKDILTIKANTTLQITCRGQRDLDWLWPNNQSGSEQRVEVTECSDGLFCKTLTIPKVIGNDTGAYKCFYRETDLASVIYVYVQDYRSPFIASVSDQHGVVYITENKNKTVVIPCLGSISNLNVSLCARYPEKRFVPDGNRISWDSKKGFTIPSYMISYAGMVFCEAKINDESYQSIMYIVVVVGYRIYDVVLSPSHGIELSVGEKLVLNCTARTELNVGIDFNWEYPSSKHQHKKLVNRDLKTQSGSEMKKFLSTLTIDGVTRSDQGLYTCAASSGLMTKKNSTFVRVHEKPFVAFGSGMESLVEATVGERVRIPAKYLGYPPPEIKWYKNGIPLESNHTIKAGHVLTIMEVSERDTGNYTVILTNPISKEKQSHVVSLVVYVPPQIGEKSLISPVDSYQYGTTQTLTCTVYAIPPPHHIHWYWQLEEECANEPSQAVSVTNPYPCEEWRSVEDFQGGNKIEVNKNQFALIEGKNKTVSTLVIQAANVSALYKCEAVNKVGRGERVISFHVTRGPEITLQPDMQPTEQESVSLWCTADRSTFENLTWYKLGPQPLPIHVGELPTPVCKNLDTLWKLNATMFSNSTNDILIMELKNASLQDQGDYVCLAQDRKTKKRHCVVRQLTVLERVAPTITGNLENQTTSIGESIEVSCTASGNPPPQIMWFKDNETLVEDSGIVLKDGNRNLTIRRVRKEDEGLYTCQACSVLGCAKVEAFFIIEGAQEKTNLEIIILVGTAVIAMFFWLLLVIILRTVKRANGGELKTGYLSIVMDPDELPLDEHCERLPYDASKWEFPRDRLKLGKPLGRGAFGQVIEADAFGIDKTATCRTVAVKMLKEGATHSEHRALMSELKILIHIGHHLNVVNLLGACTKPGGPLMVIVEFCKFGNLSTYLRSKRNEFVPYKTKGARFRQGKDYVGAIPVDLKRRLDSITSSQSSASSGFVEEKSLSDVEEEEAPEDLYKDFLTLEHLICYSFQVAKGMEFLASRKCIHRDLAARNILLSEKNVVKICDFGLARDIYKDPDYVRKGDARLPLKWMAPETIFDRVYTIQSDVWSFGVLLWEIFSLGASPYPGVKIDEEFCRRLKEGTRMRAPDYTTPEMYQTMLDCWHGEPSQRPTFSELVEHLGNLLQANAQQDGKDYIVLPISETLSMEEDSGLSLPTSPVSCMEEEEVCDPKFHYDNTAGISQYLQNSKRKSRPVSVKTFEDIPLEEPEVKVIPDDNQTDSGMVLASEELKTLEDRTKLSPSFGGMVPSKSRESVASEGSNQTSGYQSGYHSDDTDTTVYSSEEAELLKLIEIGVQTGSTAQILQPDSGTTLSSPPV

[9] = biological target: Epidermal growth factor receptor (Homo sapiens, UniProt P00533)
Sequence of Epidermal growth factor receptor (P00533 whole entry): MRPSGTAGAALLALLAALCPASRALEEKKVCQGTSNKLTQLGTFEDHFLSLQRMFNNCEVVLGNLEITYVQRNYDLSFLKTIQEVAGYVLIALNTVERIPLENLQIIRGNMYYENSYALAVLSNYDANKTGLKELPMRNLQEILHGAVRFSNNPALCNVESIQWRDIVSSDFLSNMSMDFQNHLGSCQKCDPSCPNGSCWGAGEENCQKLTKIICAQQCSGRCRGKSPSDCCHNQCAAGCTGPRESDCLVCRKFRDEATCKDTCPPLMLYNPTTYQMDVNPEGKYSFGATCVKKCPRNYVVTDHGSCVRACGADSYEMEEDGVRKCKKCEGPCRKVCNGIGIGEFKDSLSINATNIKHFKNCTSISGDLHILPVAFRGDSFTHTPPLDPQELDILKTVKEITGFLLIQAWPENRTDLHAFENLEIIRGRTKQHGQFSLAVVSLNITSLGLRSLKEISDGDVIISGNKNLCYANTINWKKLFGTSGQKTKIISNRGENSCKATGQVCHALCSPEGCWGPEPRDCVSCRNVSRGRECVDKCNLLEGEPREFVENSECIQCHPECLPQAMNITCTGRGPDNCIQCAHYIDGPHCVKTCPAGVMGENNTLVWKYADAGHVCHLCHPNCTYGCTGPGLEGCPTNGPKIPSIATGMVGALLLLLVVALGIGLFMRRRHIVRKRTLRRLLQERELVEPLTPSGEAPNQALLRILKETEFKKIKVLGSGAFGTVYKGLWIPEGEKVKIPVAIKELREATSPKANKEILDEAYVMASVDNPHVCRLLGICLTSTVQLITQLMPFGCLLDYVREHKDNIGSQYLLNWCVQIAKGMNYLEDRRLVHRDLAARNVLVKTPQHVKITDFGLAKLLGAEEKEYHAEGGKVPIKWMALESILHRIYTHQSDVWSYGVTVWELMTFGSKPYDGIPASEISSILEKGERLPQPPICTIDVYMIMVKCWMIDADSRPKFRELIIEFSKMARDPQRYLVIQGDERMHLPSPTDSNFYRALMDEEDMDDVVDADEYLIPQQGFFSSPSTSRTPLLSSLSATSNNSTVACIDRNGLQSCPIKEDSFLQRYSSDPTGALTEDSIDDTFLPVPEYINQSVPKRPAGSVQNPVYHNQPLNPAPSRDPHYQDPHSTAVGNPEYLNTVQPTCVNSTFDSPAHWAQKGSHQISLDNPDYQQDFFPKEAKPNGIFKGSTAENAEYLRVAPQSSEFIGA

[10] = biological target: Tyrosine-protein kinase Lck (Homo sapiens, UniProt P06239)
Sequence of Tyrosine-protein kinase Lck (P06239 whole entry): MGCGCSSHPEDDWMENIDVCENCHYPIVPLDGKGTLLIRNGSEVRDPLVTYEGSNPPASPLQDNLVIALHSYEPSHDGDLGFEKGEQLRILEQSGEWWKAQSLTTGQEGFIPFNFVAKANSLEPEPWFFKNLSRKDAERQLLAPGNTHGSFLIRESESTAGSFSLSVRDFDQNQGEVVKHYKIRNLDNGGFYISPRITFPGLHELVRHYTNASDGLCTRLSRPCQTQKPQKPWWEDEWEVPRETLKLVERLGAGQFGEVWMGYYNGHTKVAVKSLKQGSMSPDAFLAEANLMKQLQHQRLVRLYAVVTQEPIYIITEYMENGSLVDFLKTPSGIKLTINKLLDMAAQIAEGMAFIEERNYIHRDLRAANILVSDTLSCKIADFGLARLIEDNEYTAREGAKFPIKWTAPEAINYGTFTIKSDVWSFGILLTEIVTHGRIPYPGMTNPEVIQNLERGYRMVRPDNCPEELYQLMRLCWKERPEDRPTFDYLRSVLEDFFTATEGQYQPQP

[11] = Terminal half life in Lewis rat at 1 mg/kg, iv; format: ADME, organism-based; set-up: dose 1 mg/kg, route intravenous; conditions: in vivo, read-out: beta t1/2 (converted)
In short: (§1)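 Male Lewis rats were dosed at 1 mg/kg intravenously and orally, with compound given as a solution in 10% DMSO/70% PEG200/20% water. Blood was collected over 12 h, and parameters were derived from a composite blood sampling profile.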

[12] = Volume of distribution at steady state in Lewis rat at 1 mg/kg, iv; format: ADME, organism-based; set-up: dose 1 mg/kg, route intravenous; conditions: in vivo, read-out: Vdss; in short: as §1
[13] = Plasma clearance in Lewis rat at 1 mg/kg, iv; format: ADME, organism-based; set-up: dose 1 mg/kg, route intravenous; in short: as §1
[14] = Oral bioavailability in Lewis rat at 1 mg/kg; format: ADME, organism-based; conditions: in vivo; in short: as §1
[15] = biological target: Dual specificity mitogen-activated protein kinase kinase 1 (Homo sapiens, UniProt Q02750); assay: Inhibition of MEK1 by cRaf/mek/Erk cascade assay
[16] = AUC ( 0 to 12 hrs) in Lewis rat at 1 mg/kg, po; format: ADME, organism-based; set-up: time < 12 hr, dose 1 mg/kg, route oral; conditions: plasma
[17] = biological target: T1, Mitogen-activated protein kinase 14; assay: Inhibition of p38alpha
In short: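 p38α Ki determined by measuring displacement of a fluorescent ATP-competitive inhibitor from the enzyme. Impure products and those giving inconsistent assay results were excluded.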

T1 sequence (Q16539 whole entry): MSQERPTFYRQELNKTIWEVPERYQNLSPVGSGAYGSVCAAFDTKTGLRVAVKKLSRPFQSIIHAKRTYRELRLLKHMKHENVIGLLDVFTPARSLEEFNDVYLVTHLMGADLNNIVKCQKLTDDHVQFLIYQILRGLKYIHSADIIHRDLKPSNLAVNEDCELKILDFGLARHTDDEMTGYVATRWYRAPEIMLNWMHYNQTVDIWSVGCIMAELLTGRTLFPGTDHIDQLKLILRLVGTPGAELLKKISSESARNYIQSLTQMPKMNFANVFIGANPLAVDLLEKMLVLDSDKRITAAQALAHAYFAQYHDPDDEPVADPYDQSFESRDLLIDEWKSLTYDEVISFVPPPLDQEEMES

CCCCn1c(=O)[nH]c2cc(-c3cc(C(=O)Nc4cccc(N5CCOCC5)c4)ccc3C)ccc2c1=O
Ki [1]: 19 nM

Cc1ccc(NC(=O)c2ccc(CN3CCN(C)CC3)cc2)cc1-c1ccc2[nH]c(=O)ccc2c1
Ki [1]: > 2500 nM

Cc1ccc(C(=O)NC2CC2)cc1-c1ccc2cc[nH]c(=O)c2c1
Ki [1]: 420 nM

Cc1ccc(C(=O)Nc2cccc(N3CCOCC3)c2)cc1-c1ccc2cc[nH]c(=O)c2c1
Ki [1]: 18 nM

Cc1ccc(C(=O)NC2CC2)cc1-c1ccc2c(N)noc2c1
Ki [1]: 110 nM

Cc1ccc(C(=O)NC2CC2)cc1-c1ccc(-c2csc(N)n2)cc1
Ki [1]: 130 nM

Cc1ccc(NC(=O)c2ccnc(N3CCCC3)c2)cc1-c1ccc2cc[nH]c(=O)c2c1
Ki [1]: 2.4 nM

Cc1ccc(NC(=O)c2ccc(CN3CCN(C)CC3)cc2)cc1-c1ccc2cc[nH]c(=O)c2c1
Ki [1]: > 2500 nM

CCCCn1c(=O)[nH]c2cc(-c3cc(NC(=O)c4ccc(CN5CCN(C)CC5)cc4)ccc3C)ccc2c1=O
Ki [1]: 2000 nM

Cc1ccc(NC(=O)c2ccnc(N3CCCC3)c2)cc1-c1ccc2nc(N)[nH]c(=O)c2c1
Ki [1]: 6.8 nM

Cc1nc(-c2ccc(-c3cc(NC(=O)c4ccnc(N5CCCC5)c4)ccc3C)cc2)no1
Ki [1]: 1.1 nM

Cc1ccc(C(=O)NC2CC2)cc1-c1ccc2c(=O)n(CC3CC3)nnc2c1
IC50 (Blood): 500 nM | IC50 [2]: > 25000 nM | IC50 [3]: > 20000 nM | Ki [1]: 6 nM | IC50 [4]: 32000 nM | IC50 [5]: > 25000 nM | IC50 (PBMC): 400 nM | IC50 [6]: > 16000 nM | IC50 [7]: > 20000 nM | IC50 [8]: > 20000 nM | IC50 [9]: > 25000 nM | IC50 [10]: > 16000 nM

Cc1ccc(NC(=O)c2ccc(CN3CCN(C)CC3)cc2)cc1-c1ccc2ccncc2c1
IC50 [2]: > 25000 nM | IC50 [3]: > 20000 nM | Ki [1]: 830 nM | IC50 [4]: > 33000 nM | IC50 [5]: 300 nM | IC50 [6]: > 16000 nM | IC50 [7]: 4 nM | IC50 [8]: 800 nM | IC50 [9]: 700 nM | IC50 [10]: 70 nM

Cc1nnc(-c2ccc(-c3cc(C(=O)NC4CC4)ccc3C)c(C)c2)o1
half-life [11]: 4.6 h | Vd [12]: 1.2 L/kg | clearance [13]: 3 mL/min/kg | IC50 (Blood): 1000 nM | IC50 [2]: > 25000 nM | IC50 [3]: > 20000 nM | bioavailability [14]: 91% | IC50 [4]: > 33000 nM | IC50 [15]: 20000 nM | IC50 (PBMC): 100 nM | AUC(0-t) at 12 h [16]: 4180 ng·h/mL | IC50 [7]: > 20000 nM | IC50 [8]: > 20000 nM

Cc1ccc(NC(=O)c2ccnc(N3CCCC3)c2)cc1-c1ccc2onc(C)c2c1
Ki [1]: 160 nM

Cc1ccc(C(=O)Nc2cccc(N3CCOCC3)c2)cc1I
Ki [17]: > 2000 nM

Cc1nnc(-c2ccc(-c3cc(C(=O)Nc4cccc(N5CCOCC5)c4)ccc3C)c(C)c2)o1
IC50 [2]: > 25000 nM | IC50 [3]: > 20000 nM | Ki [1]: 2.8 nM | IC50 [4]: > 33000 nM | IC50 [15]: 400 nM | IC50 [6]: > 16000 nM | IC50 [7]: 700 nM | IC50 [8]: 6000 nM

Cc1ccc(C(=O)NC2CC2)cc1-c1ccc2c(=O)[nH]c(-c3cccs3)nc2c1
Ki [1]: 2.9 nM

Cc1ccc(C(=O)Nc2cccc(N3CCOCC3)c2)cc1-c1ccc(-c2csc(N)n2)cc1
Ki [1]: 20 nM

Cc1ccc(C(=O)Nc2cccc(N3CCOCC3)c2)cc1-c1ccc2c(N)noc2c1
Ki [1]: 19 nM

Cc1ccc(C(=O)NC2CC2)cc1-c1ccc2onc(C)c2c1
Ki [1]: 1100 nM

Cc1ccc(NC(=O)c2ccnc(N3CCCC3)c2)cc1-c1ccc(-c2csc(N)n2)cc1
Ki [1]: 6.7 nM

Cc1ccc(C(=O)NC2CC2)cc1-c1ccc2ccncc2c1
IC50 (Blood): 100 nM | IC50 [2]: > 25000 nM | IC50 [3]: > 20000 nM | Ki [1]: 11 nM | IC50 [4]: > 33000 nM | IC50 [5]: > 25000 nM | IC50 (PBMC): 100 nM | IC50 [6]: > 16000 nM | IC50 [7]: 600 nM | IC50 [8]: 500 nM | IC50 [9]: > 25000 nM | IC50 [10]: 3000 nM

Cc1ccc(C(=O)NC2CC2)cc1-c1ccc2[nH]ncc2c1 [GW820759X]
Ki [1]: 87 nM
